ChEMBL document CHEMBL2021762, “Derivatives of 8-hydroxyquinoline--antibacterial agents that target intra- and extracellular Gram-negative pathogens” (Bioorg Med Chem Lett, 2012)
Converted amounts (≈) assume the structure as drawn. “And” between values parts separate entries of the source, which are not always exact repeats. Equal entries are not always repeated. The source made the active and inactive calls. No cut-off for these calls is given here.

Experiments:
Chlamydia trachomatis [1] = test: Antibacterial activity against Chlamydia trachomatis infected in HeLa cells at 100 uM up to 6 hrs; format: functional, organism-based
[2] = Cytotoxicity against human HeLa cells assessed as cell viability at 2 time MIC; format: cell-based; details: read-out: Activity
Chlamydia trachomatis [3] = test: Antibacterial activity against Chlamydia trachomatis infected in HeLa cells; format: functional
Summary of the method: (§1)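 HeLa cells infected with C. trachomatis […] and incubated with compound in a dilution series, with a DMSO-treated control. Chlamydial inclusions are immunostained green and HeLa cells counterstained red. Inclusion size and number and HeLa cell morphology are judged by fluorescence microscopy. MIC is read from the absence of visible inclusions.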

[4] = target: Tyrosine-protein phosphatase YopH (Yersinia pseudotuberculosis serotype I (strain IP32953)) (UniProt P08538); test: Inhibition of Yersinia pseudotuberculosis phosphatase activity of secreted YopH at 10 uM
Chain of Tyrosine-protein phosphatase YopH (Yersinia pseudotuberculosis serotype I (strain IP32953)) (P08538 whole entry): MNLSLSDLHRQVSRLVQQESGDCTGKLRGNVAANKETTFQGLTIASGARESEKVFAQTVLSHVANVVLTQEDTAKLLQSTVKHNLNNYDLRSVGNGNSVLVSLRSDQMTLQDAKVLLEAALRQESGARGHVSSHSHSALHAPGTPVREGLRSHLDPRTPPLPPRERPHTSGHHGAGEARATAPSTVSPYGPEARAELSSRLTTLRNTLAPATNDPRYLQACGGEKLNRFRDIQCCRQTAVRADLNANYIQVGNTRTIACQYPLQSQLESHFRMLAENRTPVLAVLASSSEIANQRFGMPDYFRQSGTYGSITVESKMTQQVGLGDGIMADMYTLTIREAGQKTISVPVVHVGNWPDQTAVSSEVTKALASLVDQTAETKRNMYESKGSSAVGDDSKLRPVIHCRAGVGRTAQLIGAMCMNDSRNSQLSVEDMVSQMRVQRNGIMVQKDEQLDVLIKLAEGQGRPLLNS
Summary of the method: (§2)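 Phosphatase activity of YopH secreted by Y. pseudotuberculosis, measured at 10, 20, 50 and 100 µM; expressed as percent inhibition. Some runs used HCl salt form.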

[5] = target: Tyrosine-protein phosphatase YopH (Yersinia pseudotuberculosis serotype I (strain IP32953)) (UniProt P08538); test: Inhibition of Yersinia pseudotuberculosis phosphatase activity of secreted YopH at 20 uM; summary of the method: as §2
[6] = target: Tyrosine-protein phosphatase YopH (Yersinia pseudotuberculosis serotype I (strain IP32953)) (UniProt P08538); test: Inhibition of Yersinia pseudotuberculosis phosphatase activity of secreted YopH at 50 uM; summary of the method: as §2
[7] = target: Tyrosine-protein phosphatase YopH (Yersinia pseudotuberculosis serotype I (strain IP32953)) (UniProt P08538); test: Inhibition of Yersinia pseudotuberculosis phosphatase activity of secreted YopH at 100 uM; summary of the method: as §2
[8] = (§3) Inhibition of type 3 secretion in Yersinia pseudotuberculosis by reporter gene assay
Summary of the method: (§4)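 Y. pseudotuberculosis T3S-linked reporter-gene screen, luminescence read on filter-based plate reader; compounds added from DMSO solutions. Tested at 10, 20, 50 and 100 µM, expressed as percent inhibition. EC50 taken from dose-response curves. Activity also checked with detergent present to exclude aggregation.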

[9] = tested on: Yersinia pseudotuberculosis; test: as §3; summary of the method: as §4
[10] = target: Tyrosine-protein phosphatase YopH (Yersinia pseudotuberculosis serotype I (strain IP32953)) (UniProt P08538); test: Inhibition of Yersinia pseudotuberculosis phosphatase activity of secreted YopH; summary of the method: as §2
[11] = tested on: Yersinia pseudotuberculosis; test: Antibacterial activity against wild type Yersinia pseudotuberculosis infected in mouse J774 cells assessed as increase of host cell viability at 3.1 to 25 uM; format: functional, organism-based
Summary of the method: (§5)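 J774 macrophages infected with Y. pseudotuberculosis, wild-type (pIB102) or T3S-deficient mutant (pIB604); uninfected control included. Viability read with CalceinAM fluorescence (green conversion in healthy cells). 100% = uninfected cells given DMSO alone.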

[12] = tested on: Yersinia pseudotuberculosis; test: Antibacterial activity against T3S deficient Yersinia pseudotuberculosis infected in mouse J774 cells assessed as increase of host cell viability at 3.1 to 25 uM; format: functional, organism-based; summary of the method: as §5
J774 = test: Cytotoxicity against mouse J774 cells assessed as cell viability at 3.1 to 25 uM; format: cell-based; details: j774, 25 µM
Chlamydia trachomatis [13] = test: Antibacterial activity against Chlamydia trachomatis infected in HeLa cells assessed as reduction of inclusions size at 1.56 uM by fluorescence microscopy analysis; format: functional, organism-based; summary of the method: as §1
HeLa [14] = test: Cytotoxicity against human HeLa cells assessed as visible inclusions by fluorescence microscopy; format: cell-based; summary of the method: as §1
HeLa [15] = test: Cytotoxicity against human HeLa cells assessed as change in morphology by fluorescence microscopy; format: cell-based; summary of the method: as §1
[16] = tested on: Yersinia pseudotuberculosis; test: Inhibition of type 3 secretion in Yersinia pseudotuberculosis at 10 uM by reporter gene assay; summary of the method: as §4
[17] = tested on: Yersinia pseudotuberculosis; test: Inhibition of type 3 secretion in Yersinia pseudotuberculosis at 20 uM by reporter gene assay; summary of the method: as §4
[18] = tested on: Yersinia pseudotuberculosis; test: Inhibition of type 3 secretion in Yersinia pseudotuberculosis at 50 uM by reporter gene assay; summary of the method: as §4
[19] = tested on: Yersinia pseudotuberculosis; test: Inhibition of type 3 secretion in Yersinia pseudotuberculosis at 100 uM by reporter gene assay; summary of the method: as §4
Chlamydia trachomatis [20] = test: Antibacterial activity against Chlamydia trachomatis infected in HeLa cells at 50 uM up to 6 hrs; format: functional, organism-based

In the case of `O=[N+]([O-])c1cc(CN2CCN(c3ccc(F)cc3)CC2)c(O)c2ncccc12`, the Activity (Chlamydia trachomatis [1]) is reported as “inactive”, the viability [2] is reported as 90.2% and the MIC (Chlamydia trachomatis [3]) is reported as 3.13 µM (≈ 1.2 µg/mL). The inhibition [4] was 17% and 38%, the inhibition [5] was 56% and 66% and the inhibition [6] was 88% and 81%. The inhibition [7] was 94% and 83%, the EC50 [8] was 6.24 µM and the inhibition [9] was “Dose-dependent effect”. The inhibition [10] was “Dose-dependent effect”, the Activity [11] was “Active” and the Activity [12] was “inactive”. The Activity (J774) was “Toxic”, the Activity (Chlamydia trachomatis [13]) was “Active” and the Activity (HeLa [14]) was “Non-toxic”. The Activity (HeLa [15]) was “Non-toxic”.
For `Oc1c(CN2CCN(c3ccccc3)CC2)cc(Cl)c2cccnc12`, the inhibition [16] was “inactive”, the inhibition [17] was “inactive” and the inhibition [18] was 14% and 22%.
With `CN1CCN(Cc2cc(Cl)c3cccnc3c2O)CC1` the inhibition [16] was “inactive”, the inhibition [17] was “inactive” and the inhibition [18] was “inactive”. For the same molecule, the inhibition [19] was 48%.
For `COc1ccccc1N1CCN(Cc2cc([N+](=O)[O-])c3cccnc3c2O)CC1`, the inhibition [16] was “inactive”, the inhibition [17] was 25% and the inhibition [18] was 77%. For the same molecule, the inhibition [19] was 85%.
In the case of `Cc1cccc(N2CCN(Cc3cc(Br)c4cccnc4c3O)CC2)c1`, the inhibition [16] is reported as “inactive”, the inhibition [17] is reported as “inactive” and the inhibition [18] is reported as 41%. It also gave an inhibition [19] of 81%.
For `O=[N+]([O-])c1cc(CN2CCN(c3ccccc3)CC2)c(O)c2ccccc12`, the inhibition [16] was “inactive”, the inhibition [17] was “inactive” and the inhibition [18] was “inactive”. For the same molecule, the inhibition [19] was “inactive”.
In the case of `Oc1c(CN2CCN(c3ccc(F)cc3)CC2)cc(Cl)c2cccnc12`, the inhibition [16] is reported as “inactive”, the inhibition [17] is reported as “inactive” and the inhibition [18] is reported as 93%. It also gave an inhibition [19] of 97%.
For `Oc1c(CN2CCN(c3ccc(F)cc3)CC2)cc(Br)c2cccnc12`, the inhibition [16] was “inactive”, the inhibition [17] was “inactive” and the inhibition [18] was 78%. It also gave an inhibition [19] of 89%.
In the case of `O=[N+]([O-])c1cc(CN2CCC(c3ccccc3)C2)c(O)c2ncccc12` (racemic), the Activity (Chlamydia trachomatis [20]) is reported as “inactive”, the viability [2] is reported as 92.1% and the MIC (Chlamydia trachomatis [3]) is reported as 12.5 µM (≈ 4.37 µg/mL). It also gave an inhibition [16] of 54%, an inhibition [17] of 79% and an inhibition [18] of 95%. It also gave an inhibition [19] of 98%, an inhibition [4] of 47% and an inhibition [5] of 64%. It also gave an inhibition [6] of 68%, an inhibition [7] of 69% and an EC50 [8] of 14.6 µM. The inhibition [9] was “Dose-dependent effect”, the inhibition [10] was “Dose-dependent effect” and the Activity [11] was “Active”. For the same molecule, the Activity [12] was “inactive” and the Activity (J774) was “Toxic”.
With `O=[N+]([O-])c1ccc(O)c(CN2CCN(c3ccccc3)CC2)c1` the inhibition [16] was “inactive”, the inhibition [17] was “inactive” and the inhibition [18] was “inactive”. The inhibition [19] was “inactive”.
With `COc1c(CN2CCN(c3ccccc3)CC2)cc(Cl)c2cccnc12` the inhibition [16] was “inactive”, the inhibition [17] was “inactive” and the inhibition [18] was “inactive”. For the same molecule, the inhibition [19] was “inactive”.
In the case of `COc1c(CN2CCN(c3ccccc3)CC2)cc(Br)c2cccnc12`, the inhibition [16] is reported as “inactive”, the inhibition [17] is reported as “inactive” and the inhibition [18] is reported as “inactive”. For the same molecule, the inhibition [19] was “inactive”.
With `O=[N+]([O-])c1cc(CN2CCN(c3ccccc3)CC2)c(O)c2ncccc12` the Activity (Chlamydia trachomatis [1]) was “inactive”, the viability [2] was 66.3% and the MIC (Chlamydia trachomatis [3]) was 25 µM (≈ 9.11 µg/mL). It also gave an inhibition [16] of 66%, an inhibition [17] of 88% and an inhibition [18] of 94%. For the same molecule, the inhibition [19] was 97%, the inhibition [4] was 49% and the inhibition [5] was 73%. It also gave an inhibition [6] of 77%, an inhibition [7] of 79% and an EC50 [8] of 12.4 µM. The inhibition [9] was “Dose-dependent effect”, the inhibition [10] was “Dose-dependent effect” and the Activity [11] was “Active”. The Activity [12] was “inactive” and the Activity (J774) was “Toxic”.
For `Oc1c(CN2CCCCC2)cc(Cl)c2cccnc12`, the inhibition [16] was “inactive”, the inhibition [17] was “inactive” and the inhibition [18] was 8%. The inhibition [19] was 12%.
In the case of `Oc1c(CN2CCN(c3ccccn3)CC2)cc(Cl)c2cccnc12`, the inhibition [16] is reported as “inactive”, the inhibition [17] is reported as “inactive” and the inhibition [18] is reported as 80%. The inhibition [19] was 98%.
In the case of `CCOc1ccccc1N1CCN(Cc2cc(Cl)c3cccnc3c2O)CC1`, the inhibition [16] is reported as “inactive”, the inhibition [17] is reported as “inactive” and the inhibition [18] is reported as 37%. It also gave an inhibition [19] of 89%.
For `O=[N+]([O-])c1ccc(O)c(CN2CCN(c3ccc(Cl)cc3)CC2)c1`, the inhibition [16] was “inactive”, the inhibition [17] was “inactive” and the inhibition [18] was “inactive”. The inhibition [19] was “inactive”.
For `CC1CN(Cc2cc([N+](=O)[O-])c3cccnc3c2O)CC(C)O1` (stereo not drawn), the inhibition [16] was “inactive”, the inhibition [17] was “inactive” and the inhibition [18] was 76%. It also gave an inhibition [19] of 93%.
For `Oc1c(CN2CCN(c3ccc(F)cc3)CC2)ccc2cccnc12`, the inhibition [16] was “inactive”, the inhibition [17] was “inactive” and the inhibition [18] was 58%. It also gave an inhibition [19] of 95%.
